Measurements gathered from unrelated publications.

SMILES | organism | test | system | setting | measurement | value
Cc1nc2ccc(Cl)cn2c1C(=O)N1CCN(Cc2cn(-c3ccccc3)nn2)CC1 | Leishmania major | parasite growth, resazurin | – | 72 h, promastigote | IC50 | 192 µM
CC1(C)S[C@@H]2[C@H](NC(=O)[C@H](N)c3ccccc3)C(=O)N2[C@H]1C(=O)O | Enterococcus faecalis | microbial growth, agar dilution | ATCC33186 | 26.93 µM | inhibition | 100%
Cc1ccc2nc(-c3ccc([N+](=O)[O-])cc3)n(Cc3ccccc3Cl)c2c1 | Enterococcus faecalis | microbial growth, broth dilution | ATCC29212 | – | MIC | 64 mg/L
Cc1ccn2c(C(=O)N3CCN(Cc4cn(-c5ccc([N+](=O)[O-])cc5)nn4)CC3)c(C)nc2c1 | Leishmania major | parasite growth, resazurin | – | 72 h, promastigote | IC50 | > 500 µM
C[C@@H]1[C@H](O)[C@@H](C)/C=C/C=C/C=C/C=C/C=C/C=C/C=C/[C@H](O[C@@H]2O[C@H](C)[C@@H](O)[C@H](N)[C@@H]2O)C[C@@H]2O[C@](O)(C[C@@H](O)C[C@@H](O)[C@H](O)CC[C@@H](O)C[C@@H](O)CC(=O)O[C@H]1C)C[C@H](O)[C@H]2C(=O)O | Aspergillus fumigatus | microbial growth, resazurin | ATCC204305 | – | IC50 | 1.18 mg/L
O=C1NN=C(N=Cc2ccc(O)cc2O)C1=NNn1c(-c2ccccc2)nc2ccccc2c1=O | Aspergillus fumigatus | microbial growth, broth dilution | – | – | MIC | 53.5 µM
Oc1ccc(Br)cc1-c1nc2ccccc2[nH]1 | Enterococcus faecalis | microbial growth, broth dilution | ATCC29212 | – | MIC | 128 mg/L
Cc1ccn2c(C(=O)N3CCN(Cc4cn(-c5ccccc5)nn4)CC3)c(C)nc2c1 | Leishmania major | parasite growth, resazurin | – | 72 h, promastigote | IC50 | 246 µM
Cc1ccc2nc(-c3ccc(Cl)c(Cl)c3)[nH]c2c1 | Enterococcus faecalis | microbial growth, broth dilution | ATCC29212 | – | MIC | 16 mg/L
CC1=NN(CNc2ccc(O)cc2)C(=O)C1=NNn1c(-c2ccccc2)nc2ccccc2c1=O | Aspergillus fumigatus | microbial growth, broth dilution | – | – | MIC | 53.5 µM
C=CCn1c(-c2ccc([N+](=O)[O-])cc2)nc2ccccc21 | Enterococcus faecalis | microbial growth, broth dilution | ATCC29212 | – | MIC | 64 mg/L
CN(C)N1C(=O)c2ccccc2C1CB1OC(C)(C)C(C)(C)O1 (centres unmarked) | Leishmania major | parasite growth | – | intracellular, amastigote | IC50 | 94.6 µM
Cc1nc2ccc(Cl)cn2c1C(=O)N1CCN(Cc2cn(-c3ccc([N+](=O)[O-])cc3)nn2)CC1 | Leishmania major | parasite growth, resazurin | – | 72 h, promastigote | IC50 | > 250 µM
C[C@@H](c1ncncc1F)[C@](O)(Cn1cncn1)c1ccc(F)cc1F | Acanthamoeba griffini | parasite growth, resazurin | – | 7 days | IC50 | 37.6 µM
Fc1ccc(-c2nc3ccccc3[nH]2)cc1 | Enterococcus faecalis | microbial growth, broth dilution | ATCC29212 | – | MIC | 256 mg/L
CC1=NN(CNc2ccc(Cl)cc2)C(=O)C1=NNn1c(-c2ccccc2)nc2ccccc2c1=O | Aspergillus fumigatus | microbial growth, broth dilution | – | – | MIC | 51.5 µM
CCCc1cn(CCN2CCN(C(=O)c3c(C)nc4cc(C)ccn34)CC2)nn1 | Leishmania major | parasite growth, resazurin | – | 72 h, promastigote | IC50 | 176 µM
C[C@@H]1[C@H](O)[C@@H](C)/C=C/C=C/C=C/C=C/C=C/C=C/C=C/[C@H](O[C@@H]2O[C@H](C)[C@@H](O)[C@H](N)[C@@H]2O)C[C@@H]2O[C@](O)(C[C@@H](O)C[C@@H](O)[C@H](O)CC[C@@H](O)C[C@@H](O)CC(=O)O[C@H]1C)C[C@H](O)[C@H]2C(=O)O | Aspergillus fumigatus | microbial growth | ATCC204305 | – | MIC | 1.35 µM
c1ccc2c(-c3nc4ccccc4[nH]3)c3ccccc3cc2c1 | Enterococcus faecalis | microbial growth, broth dilution | ATCC29212 | – | MIC | 64 mg/L
Cc1nc2ccc(Cl)cn2c1C(=O)N1CCN(Cc2cn(-c3ccc(Br)cc3)nn2)CC1 | Leishmania major | parasite growth, resazurin | – | 72 h, promastigote | IC50 | 33.6 µM
